Calb biofilm kill: clotrimazole potentiators killing C. albicans biofilm, primary screen, 4-compound mixtures; C. albicans biofilm persisters + clotrimazole, fluorescence viability; primary screen in compound mixtures of four per well; inhibition, % at 7.6 µM; 0.02% of 120,000 active; AID 1242, 2008;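 active means inhibition above 30.3% in the primary screen of four-compound pools, then above 30% when the compound was retested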;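 further: compounds exposed to preformed 24 h biofilms for 48 h; 0% = untreated biofilm control and 100% = clotrimazole plus chlorhexidine kill blank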
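Assay system: C. albicans biofilms / Medium: RPMI/MOPS medium, pH 7.0 / Schedule: biofilm formation 24 h, compound exposure 48 h, 37 °C / Measured by: Alamar Blue fluorescence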
14-3-3 Bad PPI: inhibitors of 14-3-3 zeta/Bad binding, primary screen, biochemical, TR-FRET, bovine 14-3-3 zeta | 14-3-3 protein zeta/delta (Bos taurus), P63103 | 0.71% of 220,000 active | TR-FRET 14-3-3zeta/Dy647-pBad peptide displacement, 1 h | inhibition, % at 21.7 µM | AID 781, 2007;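 active means inhibition above about 70%, limit read from the data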;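 further: 0% = full 14-3-3 plus peptide FRET controls and 100% = background without 14-3-3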
p97 inhibitor: inhibitors of human p97 ATPase, primary screen, biochemical. Transitional endoplasmic reticulum ATPase (Homo sapiens), P55072. recombinant p97 ATPase, Kinase-Glo ATP luminescence, 3 h. inhibition, % at 8 µM. 0.42% of 220,000 active; in the data active means inhibition above about 15%;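 further: 0% = DMSO vehicle and 100% = wells lacking enzyme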
Hck-Nef inh: inhibitors of Nef-activated human Hck kinase, primary screen, biochemical, Z-Lyte FRET, 384-well, Hck-YEEI. Tyrosine-protein kinase HCK (Homo sapiens), P08631. 0.68% of 220,000 active. Recombinant Hck-YEEI plus Nef, Z-Lyte FRET kinase assay. inhibition, % at 20 µM;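 active means Hck-Nef kinase inhibition above about 50%, limit read from the data; inactive means inhibition below that limit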;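 further: 0% = DMSO with Hck plus Nef and 100% = Hck alone without Nef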
eIF4E-4G inh: eIF4E–eIF4G protein interaction inhibitors, primary screen, biochemical, uHTS, TR-FRET, eIF4GI fragment | TR-FRET eIF4E-eIF4GI(517-606) binding, 2 h | 0.37% of 220,000 active | inhibition, % at 21.7 µM | AID 782, 2007 | Eukaryotic translation initiation factor 4E (Mus musculus) + Eukaryotic translation …;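 active means inhibition above about 30%, limit read from the data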;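 further: 0% = full FRET control wells and 100% = background wells lacking eIF4GI fragment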
PERK inh: block of dimerizer-induced PERK translation repression, primary screen, PERK inhibitor project, CHO PERK-DD cells, SEAP luminescence, HTS; Eukaryotic translation initiation factor 2-alpha kinase 3 (Homo sapiens), Q9NZJ5; inhibition, % at 5.6 µM; CHO PERK-DD fusion, SEAP luminescence translation reporter; 0.17% of 220,000 active;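 active means inhibition above the mean inhibition of all tested compounds plus 3 SD, set separately per screening campaign, cut at about 2.9% in these data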;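 further: PERK kinase domain activated by AP20187 dimerizer at 100 nM; 0% = DMSO with dimerizer and 100% = rapamycin at 8.4 µM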
Target sequence (Q9NZJ5 whole entry, looked up, the tested form may be a part): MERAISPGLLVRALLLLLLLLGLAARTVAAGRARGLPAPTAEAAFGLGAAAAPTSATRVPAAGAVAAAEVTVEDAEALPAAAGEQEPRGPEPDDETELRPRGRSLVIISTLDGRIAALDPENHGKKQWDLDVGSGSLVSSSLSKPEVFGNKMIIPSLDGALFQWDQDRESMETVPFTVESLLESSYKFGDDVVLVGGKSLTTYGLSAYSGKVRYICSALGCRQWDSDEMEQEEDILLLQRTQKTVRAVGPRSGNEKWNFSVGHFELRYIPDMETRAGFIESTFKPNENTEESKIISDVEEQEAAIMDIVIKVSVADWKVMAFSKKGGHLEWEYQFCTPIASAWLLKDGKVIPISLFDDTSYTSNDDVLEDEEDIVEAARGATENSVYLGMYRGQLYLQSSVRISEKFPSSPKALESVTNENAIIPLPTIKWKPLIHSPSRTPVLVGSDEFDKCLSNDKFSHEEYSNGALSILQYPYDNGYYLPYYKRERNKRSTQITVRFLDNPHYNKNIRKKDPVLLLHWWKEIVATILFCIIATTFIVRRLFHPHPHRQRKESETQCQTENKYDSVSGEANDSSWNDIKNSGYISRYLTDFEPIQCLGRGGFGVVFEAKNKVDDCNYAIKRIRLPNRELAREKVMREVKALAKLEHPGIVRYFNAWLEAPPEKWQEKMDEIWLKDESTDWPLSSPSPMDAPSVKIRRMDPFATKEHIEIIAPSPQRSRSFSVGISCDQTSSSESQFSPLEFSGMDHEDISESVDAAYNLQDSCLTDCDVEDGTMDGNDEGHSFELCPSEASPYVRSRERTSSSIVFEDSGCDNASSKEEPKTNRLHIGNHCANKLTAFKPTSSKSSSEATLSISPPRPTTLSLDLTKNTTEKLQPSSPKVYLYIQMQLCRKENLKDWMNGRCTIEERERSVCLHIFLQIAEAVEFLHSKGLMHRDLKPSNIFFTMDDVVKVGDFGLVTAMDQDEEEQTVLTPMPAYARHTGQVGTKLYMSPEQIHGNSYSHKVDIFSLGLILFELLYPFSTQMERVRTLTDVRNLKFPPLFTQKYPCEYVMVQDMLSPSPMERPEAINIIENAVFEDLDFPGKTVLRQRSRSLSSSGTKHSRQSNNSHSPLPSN
p97 confirm: p97 ATPase inhibitors, retest, confirmation, biochemical | 44% of 760 active | recombinant p97 ATPase, Kinase-Glo ATP luminescence | shares compounds with p97 inhibitor | inhibition, % at 8 µM;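 active means percent inhibition of p97 ATPase above a set limit, the primary screen's mean plus 3 SD, cut at about 15% in these data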;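 further: 0% = DMSO wells and 100% = wells lacking p97 protein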
* marks the source's active call; other numbers are inactive results. A selection: hits, their analogues and other compounds. The true share with any hit is near 2.2%.

How did Cc1oc2c(c1C(=O)c1ccc(Cl)cc1)C(=O)C(=O)c1ccccc1-2 do in these assays?
14-3-3 Bad PPI: 16; p97 inhibitor: 3; Hck-Nef inh: 1; eIF4E-4G inh: 4; PERK inh: 1

What do the screens show for `CCn1c(=O)cc(OCC(=O)NCc2cccs2)c2ccccc21`?
Calb biofilm kill: 19; 14-3-3 Bad PPI: -8; p97 inhibitor: 3; Hck-Nef inh: 26; eIF4E-4G inh: 2; PERK inh: 0

What do the screens show for `CC1=NN(Cc2ccccc2)C(=O)C1`?
Calb biofilm kill: 3; 14-3-3 Bad PPI: -12; p97 inhibitor: 21*; Hck-Nef inh: 2; eIF4E-4G inh: 19; PERK inh: 1; p97 confirm: 1

What do the screens show for `N=C1/C(=C\c2coc3ccc(O)cc3c2=O)C(=O)N=C2SC=CN12`?
Calb biofilm kill: 18; 14-3-3 Bad PPI: 24; p97 inhibitor: 28*; Hck-Nef inh: 24; eIF4E-4G inh: 12; PERK inh: 2; p97 confirm: 24*

What do the screens show for `COc1cc(OC)cc(C(=O)NNC(=S)Nc2ccc(S(N)(=O)=O)cc2)c1`?
Calb biofilm kill: -1; 14-3-3 Bad PPI: -19; p97 inhibitor: 21*; Hck-Nef inh: 11; eIF4E-4G inh: -7; PERK inh: 1; p97 confirm: 25*

How did Cc1cc(Nc2nc3ccccc3nc2Cl)n(-c2ccccc2C)n1 do in these assays?
14-3-3 Bad PPI: 13; p97 inhibitor: 15*; Hck-Nef inh: 2; eIF4E-4G inh: 1; PERK inh: 0; p97 confirm: 11

How did C=C1SC(=Nc2c(C)cc(C)cc2C)N(C(=O)c2sc3ccccc3c2Cl)C12CCCCC2 do in these assays?
Calb biofilm kill: 9; 14-3-3 Bad PPI: -14; p97 inhibitor: 1; Hck-Nef inh: 9; eIF4E-4G inh: -16; PERK inh: 2

Results for CC(Sc1ccsc1[N+](=O)[O-])C(=O)NCc1ccccc1 (stereo not drawn) ?
Calb biofilm kill: 14; 14-3-3 Bad PPI: 7; p97 inhibitor: 16*; Hck-Nef inh: 15; eIF4E-4G inh: 2; PERK inh: 0; p97 confirm: 8

How did CC1CCc2nc(N)c(C#N)c(-c3cccnc3)c2C1 (stereo not drawn) do in these assays?
14-3-3 Bad PPI: 9; p97 inhibitor: 26*; Hck-Nef inh: 28; eIF4E-4G inh: 3; PERK inh: 0; p97 confirm: 5

What do the screens show for `Cc1cc(/C=C(\C#N)C(=O)OCC(=O)Nc2ccc(OC(F)F)cc2)c(C)n1CC(C)C`?
Calb biofilm kill: 12; 14-3-3 Bad PPI: -8; p97 inhibitor: 6; Hck-Nef inh: 2; eIF4E-4G inh: 4; PERK inh: 0

High-throughput results (PubChem)
